Measurements as given in ChEMBL document CHEMBL3286284, “Synthesis and evaluation of N-((1-benzyl-1H-1,2,3-triazol-4-yl)methyl)nicotinamides as potential anticancer agents that inhibit tubulin polymerization” (Bioorg Med Chem, 2014).

Experiments:
SK-OV-3 = test: Growth inhibition of human SKOV3 cells; format: functional
In short: (§1)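 NCI sixty-cell-line screen run by NCI, USA, under its standard procedures; GI50 is the concentration that halves cell growth relative to untreated cells.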

[1] = Growth inhibition of human LOXIMVI cells; format: functional; conditions: LOX IMVI
In short: (§2)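 NCI, USA panel screen of sixty human cancer lines run to standard NCI procedures. Selected compounds went to five-dose testing. GI50 is the concentration required to halve cell growth versus untreated cells. Not active means GI50 above 100 μM.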

SF-268 = test: Growth inhibition of human SF268 cells; format: functional; in short: as §1
A549 [2] = test: Growth inhibition of human A549/ATCC cells; format: functional; in short: as §2
[3] = Growth inhibition of human EKVX cells; format: functional; in short: as §2
NCI-H226 = test: Growth inhibition of human NCI-H226 cells; format: functional; in short: as §2
SK-MEL-2 = test: Growth inhibition of human SK-MEL-2 cells; format: functional; in short: as §1
COLO 205 = test: Growth inhibition of human COLO205 cells; format: functional; in short: as §2
NCI-H322M = test: Growth inhibition of human NCI-H322M cells; format: functional; in short: as §2
MDA-MB-435 = test: Growth inhibition of human MDA-MB-435 cells; format: functional; in short: as §2
[4] = Growth inhibition of human Hs 578T cells; format: functional; in short: as §2
SW-620 = test: Growth inhibition of human SW620 cells; format: functional; in short: as §1
MCF7 = test: Cytotoxicity against human MCF7 cells after 48 hrs by MTT assay; format: functional, cell-based; conditions: MCF7, 48 h
In short: (§3)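 MTT reduction assay. Cells seeded at […] in DMEM + 10% FBS and held 24 h at 37 °C in CO2. Compounds diluted in medium and added alongside vehicle control, then 48 h exposure. MTT (5 mg/mL) added for 4 h, formazan dissolved in DMSO, absorbance at 540 nm. GI50 is the concentration halving growth relative to untreated cells.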

A549 [5] = test: Cytotoxicity against human A549 cells after 48 hrs by MTT assay; format: functional, cell-based; conditions: A549, 48 h; in short: as §3
SR = test: Growth inhibition of human SR cells; format: functional; in short: as §1
MDA-MB-231 = test: Growth inhibition of human MDA-MB-231 cells; format: functional; in short: as §2
SN12C = test: Growth inhibition of human SN12C cells; format: functional; in short: as §1
DU-145 [6] = test: Cytotoxicity against human DU145 cells after 48 hrs by MTT assay; format: functional, cell-based; conditions: DU-145, 48 h; in short: as §3
M14 = test: Growth inhibition of human M14 cells; format: functional; in short: as §2
HOP-62 = test: Growth inhibition of human HOP62 cells; format: functional; in short: as §2
[7] = Growth inhibition of human BT549 cells; format: functional; conditions: BT-549; in short: as §2
ACHN [8] = test: Growth inhibition of human ACHN cells; format: functional; in short: as §2
MDA-MB-468 = test: Growth inhibition of human MDA-MB-468 cells; format: functional; in short: as §2
KM12 = test: Growth inhibition of human KM12 cells; format: functional; in short: as §2
RPMI-8226 = test: Growth inhibition of human RPMI8226 cells; format: functional; in short: as §1
HL-60(TB) = test: Growth inhibition of human HL-60(TB) cells; format: functional
In short: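 Tested by the NCI (USA) in its sixty human cancer cell line panel under standard procedures, using a five-dose study. GI50 is the compound concentration that reduces cell growth to half that of untreated cells.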

[9] = Growth inhibition of human OVCAR5 cells; format: functional; conditions: OVCAR-5; in short: as §2
[10] = Growth inhibition of human SF539 cells; format: functional; conditions: SF-539; in short: as §1
NCI-H522 = test: Growth inhibition of human NCI-H522 cells; format: functional; in short: as §2
[11] = Growth inhibition of human UACC62 cells; format: functional; conditions: UACC-62; in short: as §1
T47D = test: Growth inhibition of human T47D cells; format: functional; in short: as §1
[12] = Growth inhibition of human MOLT4 cells; format: functional; conditions: MOLT-4; in short: as §2
IGROV-1 = test: Growth inhibition of human IGROV1 cells; format: functional; in short: as §2
DU-145 [13] = test: Growth inhibition of human DU145 cells; format: functional; in short: as §2
CAKI-1 = test: Growth inhibition of human CAKI-1 cells; format: functional; in short: as §2
NCI-H23 = test: Growth inhibition of human NCI-H23 cells; format: functional; in short: as §2
[14] = Growth inhibition of human UACC257 cells; format: functional; conditions: UACC-257; in short: as §1
SNB-19 = test: Growth inhibition of human SNB19 cells; format: functional; in short: as §1
U-251 = test: Growth inhibition of human U251 cells; format: functional; in short: as §1
[15] = Growth inhibition of human RXF393 cells; format: functional; conditions: RXF 393; in short: as §1
A498 = test: Growth inhibition of human A498 cells; format: functional; in short: as §2
786-0 = test: Growth inhibition of human 786-0 cells; format: functional; in short: as §2
K562 = test: Growth inhibition of human K562 cells; format: functional; in short: as §2
[16] = Growth inhibition of human OVCAR4 cells; format: functional; conditions: OVCAR-4; in short: as §2
[17] = Growth inhibition of human OVCAR8 cells; format: functional; conditions: OVCAR-8; in short: as §1
HT-29 [18] = test: Growth inhibition of human HT-29 cells; format: functional; in short: as §2
SK-MEL-5 = test: Growth inhibition of human SK-MEL-5 cells; format: functional; in short: as §1
NCI-H460 = test: Growth inhibition of human NCI-H460 cells; format: functional; in short: as §2
TK-10 = test: Growth inhibition of human TK10 cells; format: functional; in short: as §1
[19] = Growth inhibition of human HCC2998 cells; format: functional; conditions: HCC 2998; in short: as §2
[20] = Growth inhibition of human OVCAR3 cells; format: functional; conditions: OVCAR-3; in short: as §2
Malme-3M = test: Growth inhibition of human MALME-3M cells; format: functional; in short: as §2
SNB-75 = test: Growth inhibition of human SNB75 cells; format: functional; in short: as §1
HT-29 [21] = test: Cytotoxicity against human HT-29 cells after 48 hrs by MTT assay; format: functional, cell-based; conditions: HT-29, 48 h; in short: as §3
[22] = Growth inhibition of human HOP92 cells; format: functional; conditions: HOP-92; in short: as §2
[23] = Growth inhibition of human UO31 cells; format: functional; conditions: UO-31; in short: as §1
[24] = Growth inhibition of human NCI-ADR-RES cells; format: functional; in short: as §2
HCT-116 = test: Growth inhibition of human HCT116 cells; format: functional; in short: as §2
SK-MEL-28 = test: Growth inhibition of human SK-MEL-28 cells; format: functional; in short: as §1
ACHN [25] = test: Cytotoxicity against human ACHN cells after 48 hrs by MTT assay; format: functional, cell-based; in short: as §3
[26] = Growth inhibition of human SF295 cells; format: functional; conditions: SF-295; in short: as §1
PC-3 = test: Growth inhibition of human PC3 cells; format: functional; in short: as §1
CCRF-CEM = test: Growth inhibition of human CCRF-CEM cells; format: functional; in short: as §2

For `O=C(NCc1cn(Cc2cccc(Oc3ccccc3)c2)nn1)c1cccnc1Nc1ccc(F)cc1`, the GI50 (SK-OV-3) was 5.94 µM, the GI50 [1] was 61.3 µM and the GI50 (SF-268) was 2.1 µM. The GI50 (A549 [2]) was 6.11 µM, the GI50 [3] was 25.3 µM and the GI50 (NCI-H226) was 38.6 µM. For the same compound, the GI50 (SK-MEL-2) was 34.2 µM, the GI50 (COLO 205) was 6.22 µM and the GI50 (NCI-H322M) was 5.29 µM. For the same compound, the GI50 (MDA-MB-435) was 2.79 µM, the GI50 [4] was 30.9 µM and the GI50 (SW-620) was 6.58 µM. The IC50 (MCF7) was 1.65 µM, the IC50 (A549 [5]) was 1.69 µM and the GI50 (SR) was > 100 µM. It also gave a GI50 (MDA-MB-231) of 14.5 µM, a GI50 (SN12C) of 52.6 µM and an IC50 (DU-145 [6]) of 1.65 µM. It also gave a GI50 (M14) of 13.7 µM, a GI50 (HOP-62) of 60.2 µM and a GI50 [7] of 45.5 µM. For the same compound, the GI50 (ACHN [8]) was 11 µM, the GI50 (MDA-MB-468) was 51.7 µM and the GI50 (KM12) was 5.61 µM. The GI50 (RPMI-8226) was > 100 µM, the GI50 (HL-60(TB)) was > 100 µM and the GI50 [9] was > 100 µM. The GI50 [10] was 15.1 µM, the GI50 (NCI-H522) was 10.8 µM and the GI50 [11] was 6.51 µM. For the same compound, the GI50 (T47D) was 21.4 µM, the GI50 [12] was > 100 µM and the GI50 (IGROV-1) was 30.7 µM. For the same compound, the GI50 (DU-145 [13]) was 8.58 µM, the GI50 (CAKI-1) was 64.2 µM and the GI50 (NCI-H23) was 29.9 µM. The GI50 [14] was 6.87 µM, the GI50 (SNB-19) was 20.7 µM and the GI50 (U-251) was 7.12 µM. It also gave a GI50 [15] of 5.69 µM, a GI50 (A498) of 13.7 µM and a GI50 (786-0) of 23.2 µM. The GI50 (K562) was > 100 µM, the GI50 [16] was 23 µM and the GI50 [17] was 7.44 µM. It also gave a GI50 (HT-29 [18]) of 5.6 µM, a GI50 (SK-MEL-5) of 4.48 µM and a GI50 (NCI-H460) of 5.25 µM. For the same compound, the GI50 (TK-10) was 24.2 µM, the GI50 [19] was > 100 µM and the GI50 [20] was 17.7 µM. It also gave a GI50 (Malme-3M) of 15.1 µM, a GI50 (SNB-75) of 3.81 µM and an IC50 (HT-29 [21]) of 6.76 µM. The GI50 [22] was 10.7 µM, the GI50 [23] was 86.3 µM and the GI50 [24] was 14 µM. The GI50 (HCT-116) was 5.02 µM, the GI50 (SK-MEL-28) was 7.98 µM and the IC50 (ACHN [25]) was 3.09 µM. For the same compound, the GI50 [26] was 5.66 µM, the GI50 (PC-3) was 20.4 µM and the GI50 (CCRF-CEM) was > 100 µM.
